{
  "source": "paper PMC5453640",
  "about": "(Journal of medicinal chemistry, 2017)",
  "key": {"wild-type CFTR [1]": {"biological_target": "T1, wild-type CFTR (Homo sapiens, UniProt P13569)", "T1 sequence (P13569 whole entry)": "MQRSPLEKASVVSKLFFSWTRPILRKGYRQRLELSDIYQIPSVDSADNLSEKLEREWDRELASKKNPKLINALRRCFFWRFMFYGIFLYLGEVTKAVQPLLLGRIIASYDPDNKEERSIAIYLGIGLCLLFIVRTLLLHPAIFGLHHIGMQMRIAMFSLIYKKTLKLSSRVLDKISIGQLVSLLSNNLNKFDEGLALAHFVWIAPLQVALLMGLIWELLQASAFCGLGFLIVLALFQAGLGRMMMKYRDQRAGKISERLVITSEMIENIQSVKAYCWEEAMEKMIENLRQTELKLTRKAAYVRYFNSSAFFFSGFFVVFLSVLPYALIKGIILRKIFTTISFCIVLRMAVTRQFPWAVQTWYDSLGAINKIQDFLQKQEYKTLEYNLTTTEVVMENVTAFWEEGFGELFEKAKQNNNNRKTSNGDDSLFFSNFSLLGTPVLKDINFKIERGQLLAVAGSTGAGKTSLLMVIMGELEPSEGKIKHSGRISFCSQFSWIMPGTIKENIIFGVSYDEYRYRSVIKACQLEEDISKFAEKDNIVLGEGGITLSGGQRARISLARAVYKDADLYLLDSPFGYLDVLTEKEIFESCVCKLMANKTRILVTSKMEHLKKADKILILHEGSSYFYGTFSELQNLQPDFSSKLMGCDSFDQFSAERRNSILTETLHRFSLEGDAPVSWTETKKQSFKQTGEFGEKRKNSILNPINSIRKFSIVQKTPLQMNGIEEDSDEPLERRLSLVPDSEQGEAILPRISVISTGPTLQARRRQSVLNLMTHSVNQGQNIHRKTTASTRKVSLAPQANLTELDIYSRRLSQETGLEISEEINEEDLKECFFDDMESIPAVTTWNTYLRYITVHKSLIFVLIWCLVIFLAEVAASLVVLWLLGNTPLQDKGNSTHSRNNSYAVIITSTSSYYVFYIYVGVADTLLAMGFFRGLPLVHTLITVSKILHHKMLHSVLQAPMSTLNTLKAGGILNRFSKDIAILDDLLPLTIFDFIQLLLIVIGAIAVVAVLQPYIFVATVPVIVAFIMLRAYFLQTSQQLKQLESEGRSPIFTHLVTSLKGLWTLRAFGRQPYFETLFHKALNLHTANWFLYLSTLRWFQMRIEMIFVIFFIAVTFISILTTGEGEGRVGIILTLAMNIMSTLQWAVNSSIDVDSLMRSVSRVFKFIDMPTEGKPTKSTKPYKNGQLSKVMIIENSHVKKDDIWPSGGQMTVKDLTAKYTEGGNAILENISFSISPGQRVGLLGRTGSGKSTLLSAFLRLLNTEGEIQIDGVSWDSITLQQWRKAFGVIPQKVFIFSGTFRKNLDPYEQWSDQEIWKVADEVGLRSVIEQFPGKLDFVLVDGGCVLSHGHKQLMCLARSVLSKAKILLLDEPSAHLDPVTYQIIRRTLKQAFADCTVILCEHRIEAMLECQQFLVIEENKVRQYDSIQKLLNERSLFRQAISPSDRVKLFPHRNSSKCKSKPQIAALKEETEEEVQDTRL", "test": "cell-based plate reader assay of CFTR function", "settings": "for CFTR activation potency of synthesized analogs, comparison in words: Charts 1-3; for CFTR activation potency of commercial analogs, SAR summary in words: commercially available analogs of 1, Supporting Information Table 1"}, "wild-type CFTR [2]": {"biological_target": "T1, wild-type CFTR", "test": "short-circuit current measurement in CFTR-expressing FRT cells", "type": "cell-based", "settings": "compared with maximal concentration of forskolin", "in_short": "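FRT cells expressing human wild-type CFTR on inserts in Ussing chambers. Basolateral HCO3−-buffered and apical half-Cl− solutions; basolateral membrane permeabilized with 250 μg/mL amphotericin B. Gassed with 95% O2/5% CO2 at 37 °C under voltage clamp. Sequence: low forskolin, cumulative test compound, maximal forskolin, then 10 μM CFTRinh-172. EC50 from concentration–response, n = 3.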"}, "[3]": {"tested_on": "cellular cAMP in FRT cells", "test": "cAMP immunoassay in FRT cells", "type": "cell-based, rat", "settings": "10 μM, 10 min, without or with 90 nM forskolin"}, "TMEM16A": {"tested_on": "TMEM16A", "test": "TMEM16A plate reader assay in FRT cells expressing YFP", "type": "cell-based", "settings": "10 μM", "in_short": "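FRT cells stably coexpressing TMEM16A and YFP-H148Q halide sensor, test compound at 10 μM. Activation was tested by iodide addition and inhibition by iodide plus ATP. Assay run like the CFTR plate assay: 2 s baseline, then 12 s after rapid iodide addition. The initial iodide influx rate from YFP quenching was taken as channel function. Representative of two to four experiment sets.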"}, "[4]": {"tested_on": "non-TMEM16A calcium-activated chloride channel (CaCC) in HT-29 cells", "test": "non-TMEM16A CaCC plate reader assay in HT-29 cells expressing YFP", "type": "cell-based", "settings": "10 μM", "in_short": "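HT-29 cells expressing cytoplasmic YFP halide sensor, test compound at 10 μM. Activation was tested by iodide addition and inhibition by iodide plus ATP, reading YFP fluorescence quenching from iodide influx. The initial rate of iodide influx was computed as a linear measure of non-TMEM16A CaCC function. Representative of two to four experiment sets.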"}, "FRT cells": {"tested_on": "FRT cells", "test": "Alamar Blue cytotoxicity assay", "type": "cell-based, rat", "settings": "10 μM, 8 h"}, "[5]": {"type": "in vitro ADME", "settings": "5 μM, rat hepatic microsomes, NADPH"}, "[6]": {"tested_on": "tear fluid secretion in mice", "settings": "cited from earlier work"}, "[7]": {"tested_on": "cytoplasmic calcium in FRT cells", "test": "cytoplasmic calcium by Fluo-4 fluorescence in FRT cells", "type": "cell-based, rat", "settings": "10 μM, 5 min pretreatment"}, "CFTR in HBE cells": {"biological_target": "CFTR in HBE cells (Homo sapiens, UniProt P13569)", "sequence (P13569 whole entry)": "as above", "test": "CFTR activation in HBE cells by short-circuit current", "type": "cell-based"}, "[8]": {"tested_on": "tear volume in wild-type mice", "test": "tear fluid volume after single ocular delivery, wild-type mice", "type": "in vivo, mouse"}, "[9]": {"tested_on": "tear volume in CF mice lacking functional CFTR", "test": "tear fluid volume after single ocular delivery, CF mice", "type": "in vivo, mouse", "settings": "single ocular delivery 250 pmol"}},
  "note": "“Also recorded” adds a separate entry of the source.",
  "data": [
    {"compound": "CCN(CC)c1nc(Nc2cccc(C(=O)O)c2)nc(OC(C(F)(F)F)C(F)(F)F)n1", "note": "[6a]", "values": [
      {"measurement": "CFTR activation potency of synthesized analogs, comparison in words", "setting": "wild-type CFTR [1]", "value": "comparable or slightly better potency than non-substituted aniline (1)"}
    ]},
    {"compound": "CCN(CC)c1nc(Nc2cccc(F)c2)nc(OC(C(F)(F)F)C(F)(F)F)n1", "note": "[6b]", "values": [
      {"measurement": "CFTR activation potency of synthesized analogs, comparison in words", "setting": "wild-type CFTR [1]", "value": "comparable or slightly better potency than non-substituted aniline (1)"}
    ]},
    {"compound": "CCN(CC)c1nc(Nc2cccc(Cl)c2)nc(OC(C(F)(F)F)C(F)(F)F)n1", "note": "[6c]", "values": [
      {"measurement": "CFTR activation potency of synthesized analogs, comparison in words", "setting": "wild-type CFTR [1]", "value": "significantly reduced potency"}
    ]},
    {"compound": "CCN(CC)c1nc(Nc2cccc([N+](=O)[O-])c2)nc(OC(C(F)(F)F)C(F)(F)F)n1", "note": "[6d]", "values": [
      {"measurement": "CFTR activation potency of synthesized analogs, comparison in words", "setting": "wild-type CFTR [1]", "value": "comparable or slightly better potency than non-substituted aniline (1)"}
    ]},
    {"compound": "CCN(CC)c1nc(Nc2ccc3cn[nH]c3c2)nc(OC(C(F)(F)F)C(F)(F)F)n1", "note": "[6h]", "values": [
      {"measurement": "CFTR activation potency of synthesized analogs, comparison in words", "setting": "wild-type CFTR [1]", "value": "less potent than 1"},
      {"measurement": "fold more potent than regioisomer 6i", "setting": "wild-type CFTR [1]; EC50 ratio, Chart 2", "value": "~ 3 fold"}
    ]},
    {"compound": "CCN(CC)c1nc(Nc2ccc3[nH]ncc3c2)nc(OC(C(F)(F)F)C(F)(F)F)n1", "note": "[6i]", "values": [
      {"measurement": "CFTR activation potency of synthesized analogs, comparison in words", "setting": "wild-type CFTR [1]", "value": "less potent than 1"}
    ]},
    {"compound": "CCN(CC)c1nc(Nc2ccc3ncoc3c2)nc(OC(C(F)(F)F)C(F)(F)F)n1", "note": "[6j]", "values": [
      {"measurement": "CFTR activation potency of synthesized analogs, comparison in words", "setting": "wild-type CFTR [1]", "value": "greater potency than 1"}
    ]},
    {"compound": "CCN(CC)c1nc(Nc2ccc3ncsc3c2)nc(OC(C(F)(F)F)C(F)(F)F)n1", "note": "[6k]", "values": [
      {"measurement": "CFTR activation potency of synthesized analogs, comparison in words", "setting": "wild-type CFTR [1]", "value": "significantly greater potency than 1"},
      {"measurement": "fold increase in potency over benzoxazole 6j", "setting": "wild-type CFTR [1]; EC50 ratio, Chart 2", "value": "~ 3 fold"},
      {"measurement": "extent of CFTR activation (short-circuit current)", "setting": "wild-type CFTR [2]", "value": "full CFTR activation"},
      {"measurement": "elevation of cellular cAMP", "setting": "[3]", "value": "did not elevate cellular cAMP"},
      {"measurement": "inhibition or activation of CaCC in TMEM16A-expressing FRT cells", "setting": "TMEM16A", "value": "neither inhibited nor activated"},
      {"measurement": "inhibition or activation of CaCC in HT-29 cells", "setting": "[4]", "value": "neither inhibited nor activated"},
      {"measurement": "cytotoxicity (Alamar Blue)", "setting": "FRT cells", "value": "did not produce significant toxicity"}
    ]},
    {"compound": "CNc1nc(Nc2ccc(C(C)=O)cc2)nc(OC(C(F)(F)F)C(F)(F)F)n1", "note": "[K001]", "values": [
      {"measurement": "CFTR activation potency of commercial analogs, SAR summary in words", "setting": "wild-type CFTR [1]", "value": "reduced activity"}
    ]},
    {"compound": "COc1nc(Nc2ccc([N+](=O)[O-])cc2)nc(OC)n1", "note": "[K023]", "values": [
      {"measurement": "CFTR activation potency of commercial analogs, SAR summary in words", "setting": "wild-type CFTR [1]", "value": "greatly reduced potency"}
    ]},
    {"compound": "CC(C)(C)Nc1nc(Nc2ccc(OC(F)(F)Cl)cc2)nc(OCC(F)(F)F)n1", "note": "[K029]", "values": [
      {"measurement": "CFTR activation potency of commercial analogs, SAR summary in words", "setting": "wild-type CFTR [1]", "value": "reduced potency"}
    ]},
    {"compound": "CNc1nc(Nc2ccc([N+](=O)[O-])cc2)nc(OCC(F)(F)C(F)F)n1", "note": "[K032]", "values": [
      {"measurement": "CFTR activation potency of commercial analogs, SAR summary in words", "setting": "wild-type CFTR [1]", "value": "best potency"}
    ]},
    {"compound": "CCC(C)Nc1nc(Nc2ccc([N+](=O)[O-])cc2)nc(OC(C(F)(F)F)C(F)(F)F)n1", "note": "(stereo not drawn) [K056]", "values": [
      {"measurement": "CFTR activation potency of commercial analogs, SAR summary in words", "setting": "wild-type CFTR [1]", "value": "reduced potency"}
    ]},
    {"compound": "C=CCNc1nc(Nc2cccc([N+](=O)[O-])c2)nc(OC(C(F)(F)F)C(F)(F)F)n1", "note": "[K059]", "values": [
      {"measurement": "CFTR activation potency of commercial analogs, SAR summary in words", "setting": "wild-type CFTR [1]", "value": "best potency"}
    ]},
    {"compound": "FC(F)(F)COc1nc(Nc2ccc(OC(F)(F)F)cc2)nc(NC2CC2)n1", "note": "[K079]", "values": [
      {"measurement": "CFTR activation potency of commercial analogs, SAR summary in words", "setting": "wild-type CFTR [1]", "value": "reduced activity"}
    ]},
    {"compound": "CCN(CC)c1nc(Nc2ccccc2)nc(OC(C(F)(F)F)C(F)(F)F)n1", "note": "[compound 1, N,N-Diethyl-6-[(1,1,1,3,3,3-hexafluoropropan-2-yl)oxy]-N′-phenyl-1,3,5-triazine-2,4-diamine]", "values": [
      {"measurement": "CFTR activation potency of synthesized analogs, comparison in words", "setting": "wild-type CFTR [1]", "value": "more potent than tetrafluoropropanol (7a)"},
      {"measurement": "CFTR activation potency of commercial analogs, SAR summary in words", "setting": "wild-type CFTR [1]", "value": "best potency"},
      {"measurement": "metabolic stability in hepatic microsomes, in words", "setting": "[5]", "value": "metabolized rapidly"},
      {"measurement": "tear fluid secretion after topical delivery", "setting": "[6]", "value": "increased tear fluid secretion in mice; also recorded: increased tear fluid secretion after topical delivery"}
    ]},
    {"compound": "CNc1nc(Nc2ccccc2)nc(OCC(F)(F)C(F)F)n1", "note": "[compound 12, N-Methyl-N′-phenyl-6-(2,2,3,3-tetrafluoropropoxy)-1,3,5-triazine-2,4-diamine]", "values": [
      {"measurement": "fold better EC50 than diethylamine analog 6a", "setting": "wild-type CFTR [1]; EC50 ratio, Chart 3", "value": "~ 50 fold"},
      {"measurement": "fold more potent than hexafluoropropanol analog 11", "setting": "wild-type CFTR [1]; EC50 ratio, Chart 3", "value": "~ 3 fold"},
      {"measurement": "extent of CFTR activation (short-circuit current)", "setting": "wild-type CFTR [2]", "value": "fully activated CFTR chloride conductance; also recorded: full CFTR activation"},
      {"measurement": "elevation of cellular cAMP", "setting": "[3]", "value": "without causing cAMP or calcium elevation; also recorded: did not elevate cellular cAMP"},
      {"measurement": "increase of cytoplasmic calcium", "setting": "[7]", "value": "without causing cAMP or calcium elevation"},
      {"measurement": "inhibition or activation of CaCC in TMEM16A-expressing FRT cells", "setting": "TMEM16A", "value": "neither inhibited nor activated"},
      {"measurement": "inhibition or activation of CaCC in HT-29 cells", "setting": "[4]", "value": "neither inhibited nor activated"},
      {"measurement": "CFTR activation in HBE cells after forskolin", "setting": "CFTR in HBE cells; 0.1 μM compound, after 100 nM forskolin", "value": "fully activated CFTR"},
      {"measurement": "CFTR activation in HBE cells without forskolin", "setting": "CFTR in HBE cells; absence of basal CFTR phosphorylation produced by forskolin", "value": "did not activate CFTR"},
      {"measurement": "cytotoxicity (Alamar Blue)", "setting": "FRT cells", "value": "did not produce significant toxicity"},
      {"measurement": "duration of sustained in vivo efficacy in increasing tear volume", "setting": "[8]; mice, dose not given", "value": "at least 8 h"},
      {"measurement": "time over which tear volume returned to baseline", "setting": "[8]; wild-type mice, single topical dose 100 μM (250 pmol)", "value": "12 to 24", "unit": "h"},
      {"measurement": "duration of sustained increase in tear volume", "setting": "[8]; wild-type mice, single topical dose 100 μM (250 pmol) in 2.5 μL", "value": 8, "unit": "h"},
      {"measurement": "duration of sustained effect on tear volume", "setting": "[8]; wild-type mice, single topical dose down to 25 pmol", "value": 8, "unit": "h"},
      {"measurement": "time of maximal tear volume", "setting": "[8]; wild-type mice, single topical doses down to 25 pmol", "value": "1 to 3", "unit": "h"},
      {"measurement": "effect on tear volume in CF mice", "setting": "[9]", "value": "without effect; also recorded: did not increase tear volume"}
    ]}
  ]
}
